tested on: Eudrilus; experiment: Anthelmintic activity against Eudrilus sp. assessed as mean death time; assay type: functional; conditions: not given
In short: (§1)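 Earthworms exposed to test suspensions at 2 mg mL−1, prepared by triturating compound with Tween 80 (0.5%) and distilled water, stirring 30 min, then diluting to 0.2% w/v. Mebendazole suspension was made the same way. Death was confirmed by moving worms into 50 °C warm water and looking for movement. Mean death time (min) taken from triplicate sets.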

| SMILES | Time |
| --- | --- |
| COC(=O)[C@H](CCCNC(=N)N[N+](=O)[O-])NC(=O)[C@@H]1CCCN1C(=O)c1cc(I)c(-c2nc3cc(C)c(C)cc3[nH]2)c(I)c1 | 30.02 min |

tested on: not listed separately; experiment: Growth inhibition of DLA cells at 500 ug/mL after 3 hrs; assay type: functional; conditions: Mus musculus
In short: (§2)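 DLA and EAC cells passaged intraperitoneally in albino mice, harvested after 15–20 days and adjusted to 1 × 10⁶ cells/mL. Dilutions in Dulbecco's medium (500–31.25, some down to 3.91 µg/mL; 5-FU reference) mixed 1:1 with cells and held 3 h at 37 °C. Trypan blue exclusion gave % growth inhibition; CTC50 by graphical extrapolation.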

| SMILES | inhibition at 500 µg/mL |
| --- | --- |
| COC(=O)[C@H](CCCNC(=N)N[N+](=O)[O-])NC(=O)[C@@H]1CCCN1C(=O)c1cc(I)c(-c2nc3cc(C)c(C)cc3[nH]2)c(I)c1 | 84.2% |

tested on: not listed separately; experiment: Growth inhibition of DLA cells at 250 ug/mL after 3 hrs; assay type: functional; conditions: Mus musculus; in short: as §2

| SMILES | inhibition at 250 µg/mL |
| --- | --- |
| COC(=O)[C@H](CCCNC(=N)N[N+](=O)[O-])NC(=O)[C@@H]1CCCN1C(=O)c1cc(I)c(-c2nc3cc(C)c(C)cc3[nH]2)c(I)c1 | 68.4% |

tested on: not listed separately; experiment: Growth inhibition of DLA cells at 125 ug/mL after 3 hrs; assay type: functional; conditions: Mus musculus; in short: as §2

| SMILES | inhibition at 125 µg/mL |
| --- | --- |
| COC(=O)[C@H](CCCNC(=N)N[N+](=O)[O-])NC(=O)[C@@H]1CCCN1C(=O)c1cc(I)c(-c2nc3cc(C)c(C)cc3[nH]2)c(I)c1 | 52.6% |

tested on: not listed separately; experiment: Growth inhibition of DLA cells at 62.5 ug/mL after 3 hrs; assay type: functional; conditions: Mus musculus; in short: as §2

| SMILES | inhibition at 62.5 µg/mL |
| --- | --- |
| COC(=O)[C@H](CCCNC(=N)N[N+](=O)[O-])NC(=O)[C@@H]1CCCN1C(=O)c1cc(I)c(-c2nc3cc(C)c(C)cc3[nH]2)c(I)c1 | 28.9% |

tested on: not listed separately; experiment: Growth inhibition of DLA cells at 31.25 ug/mL after 3 hrs; assay type: functional; conditions: Mus musculus; in short: as §2

| SMILES | inhibition at 31.25 µg/mL |
| --- | --- |
| COC(=O)[C@H](CCCNC(=N)N[N+](=O)[O-])NC(=O)[C@@H]1CCCN1C(=O)c1cc(I)c(-c2nc3cc(C)c(C)cc3[nH]2)c(I)c1 | 15.8% |

tested on: not listed separately; experiment: Growth inhibition of DLA cells after 3 hrs; assay type: functional; conditions: Mus musculus; in short: as §2

| SMILES | CC50 |
| --- | --- |
| COC(=O)[C@H](CCCNC(=N)N[N+](=O)[O-])NC(=O)[C@@H]1CCCN1C(=O)c1cc(I)c(-c2nc3cc(C)c(C)cc3[nH]2)c(I)c1 | 114 µM |

tested on: not listed separately; experiment: Growth inhibition of EAC cells at 500 ug/mL after 3 hrs; assay type: functional; conditions: Mus musculus, Ehrlich; in short: as §2

| SMILES | inhibition at 500 µg/mL |
| --- | --- |
| COC(=O)[C@H](CCCNC(=N)N[N+](=O)[O-])NC(=O)[C@@H]1CCCN1C(=O)c1cc(I)c(-c2nc3cc(C)c(C)cc3[nH]2)c(I)c1 | 100% |

tested on: not listed separately; experiment: Growth inhibition of EAC cells at 250 ug/mL after 3 hrs; assay type: functional; conditions: Mus musculus, Ehrlich; in short: as §2

| SMILES | inhibition at 250 µg/mL |
| --- | --- |
| COC(=O)[C@H](CCCNC(=N)N[N+](=O)[O-])NC(=O)[C@@H]1CCCN1C(=O)c1cc(I)c(-c2nc3cc(C)c(C)cc3[nH]2)c(I)c1 | 100% |

tested on: not listed separately; experiment: Growth inhibition of EAC cells at 125 ug/mL after 3 hrs; assay type: functional; conditions: Mus musculus, Ehrlich; in short: as §2

| SMILES | inhibition at 125 µg/mL |
| --- | --- |
| COC(=O)[C@H](CCCNC(=N)N[N+](=O)[O-])NC(=O)[C@@H]1CCCN1C(=O)c1cc(I)c(-c2nc3cc(C)c(C)cc3[nH]2)c(I)c1 | 100% |

tested on: not listed separately; experiment: Growth inhibition of EAC cells at 62.5 ug/mL after 3 hrs; assay type: functional; conditions: Mus musculus, Ehrlich; in short: as §2

| SMILES | inhibition at 62.5 µg/mL |
| --- | --- |
| COC(=O)[C@H](CCCNC(=N)N[N+](=O)[O-])NC(=O)[C@@H]1CCCN1C(=O)c1cc(I)c(-c2nc3cc(C)c(C)cc3[nH]2)c(I)c1 | 35.7% |

tested on: not listed separately; experiment: Growth inhibition of EAC cells at 31.25 ug/mL after 3 hrs; assay type: functional; conditions: Mus musculus, Ehrlich; in short: as §2

| SMILES | inhibition at 31.25 µg/mL |
| --- | --- |
| COC(=O)[C@H](CCCNC(=N)N[N+](=O)[O-])NC(=O)[C@@H]1CCCN1C(=O)c1cc(I)c(-c2nc3cc(C)c(C)cc3[nH]2)c(I)c1 | 21.4% |

tested on: not listed separately; experiment: Growth inhibition of EAC cells after 3 hrs; assay type: functional; conditions: Mus musculus, Ehrlich; in short: as §2

| SMILES | CC50 |
| --- | --- |
| COC(=O)[C@H](CCCNC(=N)N[N+](=O)[O-])NC(=O)[C@@H]1CCCN1C(=O)c1cc(I)c(-c2nc3cc(C)c(C)cc3[nH]2)c(I)c1 | 84.3 µM |

tested on: not listed separately; experiment: Anthelmintic activity against Megascoplex konkanensis ICARBC 211 assessed as mean paralyzing time; assay type: functional; conditions: not given
In short: (§3)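 Earthworms exposed to test suspensions at 2 mg mL^-1 (0.2% w/v), made by triturating compound with Tween 80 (0.5%) and distilled water, then mechanically stirred 30 min. Mebendazole suspension prepared alike as reference. Paralysis and death times recorded; death confirmed by no movement in 50 °C water. Means from triplicate sets.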

| SMILES | TIME |
| --- | --- |
| COC(=O)[C@H](CCCNC(=N)N[N+](=O)[O-])NC(=O)[C@@H]1CCCN1C(=O)c1cc(I)c(-c2nc3cc(C)c(C)cc3[nH]2)c(I)c1 | 0.299 h |

tested on: not listed separately; experiment: Anthelmintic activity against Megascoplex konkanensis ICARBC 211 assessed as mean death time; assay type: functional; conditions: not given; in short: as §3

| SMILES | TIME |
| --- | --- |
| COC(=O)[C@H](CCCNC(=N)N[N+](=O)[O-])NC(=O)[C@@H]1CCCN1C(=O)c1cc(I)c(-c2nc3cc(C)c(C)cc3[nH]2)c(I)c1 | 0.439 h |

tested on: Pontoscolex corethrurus; experiment: Anthelmintic activity against Pontoscolex corethrurus ICARBC 408 assessed as mean paralyzing time; assay type: functional; conditions: not given; in short: as §3

| SMILES | Time |
| --- | --- |
| COC(=O)[C@H](CCCNC(=N)N[N+](=O)[O-])NC(=O)[C@@H]1CCCN1C(=O)c1cc(I)c(-c2nc3cc(C)c(C)cc3[nH]2)c(I)c1 | 22.77 min |

tested on: Pontoscolex corethrurus; experiment: Anthelmintic activity against Pontoscolex corethrurus ICARBC 408 assessed as mean death time; assay type: functional; conditions: not given; in short: as §1

| SMILES | Time |
| --- | --- |
| COC(=O)[C@H](CCCNC(=N)N[N+](=O)[O-])NC(=O)[C@@H]1CCCN1C(=O)c1cc(I)c(-c2nc3cc(C)c(C)cc3[nH]2)c(I)c1 | 34.45 min |

— ChEMBL document CHEMBL1146375, “Synthetic studies on novel benzimidazolopeptides with antimicrobial, cytotoxic and anthelmintic potential” (2007)
